The subject of one series is mouse cancer models. Conditions: cited from earlier work.
For another series, the target named is T1, human ARG2 (Homo sapiens, UniProt P78540).
T1 sequence (P78540 23-354): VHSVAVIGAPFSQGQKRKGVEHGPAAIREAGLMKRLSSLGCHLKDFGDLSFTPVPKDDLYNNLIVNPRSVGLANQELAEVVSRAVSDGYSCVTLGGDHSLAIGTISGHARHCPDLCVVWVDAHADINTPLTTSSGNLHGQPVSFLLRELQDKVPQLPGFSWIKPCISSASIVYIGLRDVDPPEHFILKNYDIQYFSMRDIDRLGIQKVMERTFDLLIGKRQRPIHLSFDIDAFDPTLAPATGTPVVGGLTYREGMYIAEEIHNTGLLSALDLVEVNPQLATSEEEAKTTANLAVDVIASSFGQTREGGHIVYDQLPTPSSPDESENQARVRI
Put plainly: Isothermal titration calorimetry with free ARG2. It counts as binding. Conditions: KD (ITC), free ARG2 20 µM monomer, 25°C. An outline of the steps: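 ITC on a MicroCal VP at 25°C. A 750 µM (0.75 mM) boronic acid arginase-inhibitor ligand was titrated into 20 µM recombinant human ARG2 (monomer concentration). Thermograms were integrated, and isotherms were fitted to a one-site (one-to-one) binding model. Error was taken as a 68.3% confidence interval.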

For series [1], the target named is T2, ARG2-C0021158 Fab complex (Homo sapiens, UniProt P78540).
T2 sequence (P78540 23-354): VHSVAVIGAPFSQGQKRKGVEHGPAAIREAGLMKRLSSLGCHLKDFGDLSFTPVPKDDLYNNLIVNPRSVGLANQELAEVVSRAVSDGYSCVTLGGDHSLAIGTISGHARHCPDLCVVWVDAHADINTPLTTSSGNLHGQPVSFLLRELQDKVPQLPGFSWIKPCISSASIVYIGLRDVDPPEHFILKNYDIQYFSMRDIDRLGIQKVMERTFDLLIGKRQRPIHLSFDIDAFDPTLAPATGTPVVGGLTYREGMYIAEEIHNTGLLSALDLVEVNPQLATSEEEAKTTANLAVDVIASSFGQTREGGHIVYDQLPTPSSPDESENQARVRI
Description: Isothermal titration calorimetry with ARG2-C0021158 Fab complex. It is filed as binding. As to conditions: ARG2 + C0021158 Fab 1:1 mix, 20 µM each. Put shortly: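 ITC on a MicroCal VP at 25°C. Recombinant human ARG2 and test Fab were mixed 1:1 at 20 µM each (ARG2 as monomer) and pre-incubated 1 h at 20°C. Boronic acid arginase-inhibitor ligand at 0.50 mM was then titrated in. Isotherms were fitted to a one-site binding model.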

Series [2] relates to CD3/CD28 co-stimulated T-cells. Description: In vitro T-cell proliferation assay. It is filed as cell-based, human. Conditions: ARG2 15 µg/ml; BrdU. Put shortly: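 Human PBMCs were isolated from leukocyte cones by Ficoll gradient, and T cells were enriched by negative selection. 40000 cells/well in RPMI 1640 with 5% human serum albumin were activated with CD3/CD28 (1:40) for 45 min at 37°C, 5% CO2. Antibody titrations in TBS/NaCl were added for 30 min, then recombinant human trimeric ARG2 (15 µg/ml final). Incubation lasted 96 h total, with BrdU added at 78 h and read by ELISA. Data were expressed as % of control, with EC50 from a four-parameter fit.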

For a further series, the system named is mRCC CL-19 cell line. As to conditions: high expressing ARG2 mRCC CL-19 cell line; cited from earlier work.
Series [3] concerns the target biotinylated recombinant human ARG2 trimer (human, UniProt P78540, biotin (site not stated)).
The target in series [4] is recombinant human Arginase 2 (ARG2) trimer, residues 23-354, C-terminal His6-tag (human, UniProt P78540). Put plainly: crystal structure.
The series “crystal structure” deals with the molecule itself. Put plainly: crystal structure.

As usually defined, the Kd is the concentration at which binding is half-saturated. Broadly, the stoichiometry N is the number of molecules, sites or subunits per partner or assembly.

Consider `C[C@H](N)C(=O)N1C[C@H](CCCB(O)O)[C@](N)(C(=O)O)C1` [CB-1158], for which the tumor growth entry in the series on mouse cancer models (mouse cancer models) is “reduces tumor growth”.
With `Cl.N[C@@H](CSCCB(O)O)C(=O)O` [BEC, S-(2-Boronoethyl)-L-cysteine hydrochloride], the Kd on human ARG2 was about 7 µM. For the same molecule, the “binding to C0021158-bound ARG2 (ITC)” value in series [1] is reported as “no interaction”.
For `NC(=NCCC[C@H](N)C(=O)O)NO` [NHLA, N^G-hydroxy-L-arginine], the “restoration of ARG2-inhibited T-cell proliferation” value in series [2] is recorded as “partially restore”.
Turning to `N=C(NO)NCC[C@H](N)C(=O)O` [nor-NOHA, N^ω-hydroxy-nor-L-arginine], the “anti-tumor effect in vivo” value in the series with mouse cancer models (in vivo mouse models) is given as “anti-tumor effects”. For the same molecule, in the series on mRCC CL-19 cell line, the cell growth entry was “significantly suppressed cell growth”.

B1: C0021177 (antibody, V domains shown)
VH: EVQLLESGGGLVQPGGSLRLSCAASGFTFRYEVAAWVRQAPGKGLEWVSAISGPAPKGYYADSVKGRFTISRDNSKNTLYLQMNSLRAEDTAVYYCARLRADLGLYMDLWGRGTLVTVSS
VL: QSELTQPPTASAAPGQKVTISCSGSSSNIGNHYVSWYQQLPGTAPKLLIYDTTVLSSGIPDRFSGSKSGTSATLGITGLQTGDEADYYCGTWDELTSNLVFGGGTKLTVL
B1: in series [3], the Kd was 0.173 nM.

B2: C0021158 Fab (Fab, V domains shown)
VH: EVQLLESGGGLVQPGGSLRLSCAASGFTFRYEVAAWVRQAPGKGLEWVSAISGPIPKGYYADSVKGRFTISRDNSKNTLYLQMNSLRAEDTAVYYCARLRADLGLYMDLWGRGTLVTVSS
VL: QSVLTQPPSVSAAPGQKVTISCSGSSSNIGNHYVSWYQQLPGTAPKLLIYDNSERTAGVPDRFSGSKSGTSATLGITGLQTGDEADYYCGTWDELTSNLVFGGGTKLTVL
With B2, in series [4], the “stoichiometry N” value was found to be 3 Fab per ARG2 trimer.

B3: recombinant human Arginase 2 (ARG2) trimer, residues 23-354, C-terminal His6-tag (enzyme, UniProt P78540 23-354, looked up)
chain: VHSVAVIGAPFSQGQKRKGVEHGPAAIREAGLMKRLSSLGCHLKDFGDLSFTPVPKDDLYNNLIVNPRSVGLANQELAEVVSRAVSDGYSCVTLGGDHSLAIGTISGHARHCPDLCVVWVDAHADINTPLTTSSGNLHGQPVSFLLRELQDKVPQLPGFSWIKPCISSASIVYIGLRDVDPPEHFILKNYDIQYFSMRDIDRLGIQKVMERTFDLLIGKRQRPIHLSFDIDAFDPTLAPATGTPVVGGLTYREGMYIAEEIHNTGLLSALDLVEVNPQLATSEEEAKTTANLAVDVIASSFGQTREGGHIVYDQLPTPSSPDESENQARVRI
As for B3, in the series “crystal structure”, the “stoichiometry N” value worked out at 3.
